ChEMBL document CHEMBL1137942, “Design, synthesis, and biological activity of novel, potent, and selective (benzoylaminomethyl)thiophene sulfonamide inhibitors of c-Jun-N-terminal kinase” (J Med Chem, 2004)

Assays:
[1] = target: Mitogen-activated protein kinase 9, JNK2 (Homo sapiens) (UniProt P45984); assay: Percentage activity of human JNK2a2 in the presence of 10 uM of compound and 10 uM of ATP in comparison with control
[2] = target: Dual specificity mitogen-activated protein kinase kinase 4 (Mus musculus) (UniProt P47809); assay: Percentage activity of mouse MKK4 in the presence of 10 uM of compound and 10 uM of ATP in comparison with control
[3] = target: Fibroblast growth factor receptor 3 (Homo sapiens) (UniProt P22607); assay: Percentage activity of human FGFR3 in the presence of 10 uM of compound and 10 uM of ATP in comparison with control
[4] = target: Mitogen-activated protein kinase 1 (Homo sapiens) (UniProt P28482); assay: Percentage activity of human MAPK2 in the presence of 10 uM of compound and 10 uM of ATP in comparison with control
[5] = target: Tyrosine-protein kinase Fyn (Homo sapiens) (UniProt P06241); assay: Percentage activity of human Fyn in the presence of 10 uM of compound and 10 uM of ATP in comparison with control
[6] = target: Protein kinase C delta type (Homo sapiens) (UniProt Q05655); assay: Percentage activity of human PKC delta in the presence of 10 uM of compound and 10 uM of ATP in comparison with control
[7] = target: Mitogen-activated protein kinase 10 (Homo sapiens) (UniProt P53779); assay: Percentage activity of human JNK3 in the presence of 10 uM of compound and 10 uM of ATP in comparison with control
[8] = target: Tyrosine-protein kinase ABL2 (Mus musculus) (UniProt Q4JIM5); assay: Percentage activity of mouse Arg in the presence of 10 uM of compound and 10 uM of ATP in comparison with control
[9] = target: Dual specificity mitogen-activated protein kinase kinase 6 (Homo sapiens) (UniProt P52564); assay: Percentage activity of human MKK6 in the presence of 10 uM of compound and 10 uM of ATP in comparison with control
[10] = target: Platelet-derived growth factor receptor beta (Homo sapiens) (UniProt P09619); assay: Percentage activity of human PDGFR beta in the presence of 10 uM of compound and 10 uM of ATP in comparison with control
[11] = target: Ribosomal protein S6 kinase alpha-3 (Homo sapiens) (UniProt P51812); assay: Percentage activity of human Rsk3 in the presence of 10uM of compound and 10uM of ATP in comparison with control
[12] = target: Casein kinase II (Homo sapiens) (UniProt P67870+P68400+P19784); assay: Percentage activity of human CK2 in the presence of 10 uM of compound and 10 uM of ATP in comparison with control; format: protein-complex assay
[13] = target: Ca2+/calmodulin-dependent protein kinase II (CaM kinase II) (Rattus norvegicus) (UniProt P11275+P08413+P15791+P11730); assay: Percentage activity of rat CaMKII in the presence of 10uM of compound and 10uM of ATP in comparison with control; format: protein assay
Rattus norvegicus = species on record: Rattus norvegicus; assay: Percentage activity of rat AMPK in the presence of 10 uM of compound and 10 uM of ATP in comparison with control
[14] = target: Protein kinase C alpha type (Homo sapiens) (UniProt P17252); assay: Percentage activity of human PKC alpha -His in the presence of 10 uM of compound and 10 uM of ATP in comparison with control
[15] = target: Mitogen-activated protein kinase 12 (Homo sapiens) (UniProt P53778); assay: Percentage activity of human SAPK3 in the presence of 10 uM of compound and 10 uM of ATP in comparison with control
[16] = target: Protein kinase C iota type (Homo sapiens) (UniProt P41743); assay: Percentage activity of human PKC iota in the presence of 10 uM of compound and 10 uM of ATP in comparison with control
SCG [17] = assay: Cell activity of JNK inhibitors in neuronal apoptosis assay in SCG cells, percentage rescued neurons at 3 uM compound concentration after 48 hours; format: functional, Rattus norvegicus
How it was run: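 They were cultured in Leibowitz medium with 5% rat serum, 0.75 µg/mL NGF 7S and arabinosine C 10^-5 M. On day 4, medium was switched to 10 µg/mL anti-NGF antibody without NGF or AraC, with inhibitor in 1% DMSO. After 24 h, cells were refed initial medium minus AraC. After another 24 h, viability was read by MTT (0.5 mg/mL, 30 min, 37 °C), OD 590 nm.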

[18] = target: Mitogen-activated protein kinase 11 (Homo sapiens) (UniProt Q15759); assay: Percentage activity of human SAPK2b in the presence of 10 uM of compound and 10 uM of ATP in comparison with control
[19] = target: Proto-oncogene tyrosine-protein kinase Src (Homo sapiens) (UniProt P12931); assay: Percentage activity of human cSRC in the presence of 10 uM of compound and 10 uM of ATP in comparison with control
[20] = target: Ribosomal protein S6 kinase alpha-5 (Homo sapiens) (UniProt O75582); assay: Percentage activity of human MSK1 in the presence of 10 uM of compound and 10 uM of ATP in comparison with control
[21] = target: Tyrosine-protein kinase ABL1 (Mus musculus) (UniProt P00520); assay: Percentage activity of mouse Abl in the presence of 10 uM of compound and 10 uM of ATP in comparison with control
[22] = target: Serine/threonine-protein kinase Chk1 (Homo sapiens) (UniProt O14757); assay: Percentage activity of human CHK1 in the presence of 10 uM of compound and 10 uM of ATP in comparison with control
[23] = target: Inhibitor of nuclear factor kappa-B kinase subunit beta (Homo sapiens) (UniProt O14920); assay: Percentage activity of human IKK beta in the presence of 10uM of compound and 10uM of ATP in comparison with control
[24] = target: Ribosomal protein S6 kinase (P70S6K) (Homo sapiens) (UniProt Q9UBS0+P23443); assay: Percentage activity of human p70S6K in the presence of 10 uM of compound and 10 uM of ATP in comparison with control; format: protein-complex assay
SCG [25] = assay: Cell activity of JNK inhibitors in neuronal apoptosis assay in SCG cells, percentage rescued neurons at 3uM compound concentration after 24 hours; format: functional, Rattus norvegicus
[26] = target: Serine/threonine-protein kinase D2 (Homo sapiens) (UniProt Q9BZL6); assay: Percentage activity of human PKD2 in the presence of 10 uM of compound and 10 uM of ATP in comparison with control

Chain of Tyrosine-protein kinase ABL2 (Mus musculus) (Q4JIM5 whole entry): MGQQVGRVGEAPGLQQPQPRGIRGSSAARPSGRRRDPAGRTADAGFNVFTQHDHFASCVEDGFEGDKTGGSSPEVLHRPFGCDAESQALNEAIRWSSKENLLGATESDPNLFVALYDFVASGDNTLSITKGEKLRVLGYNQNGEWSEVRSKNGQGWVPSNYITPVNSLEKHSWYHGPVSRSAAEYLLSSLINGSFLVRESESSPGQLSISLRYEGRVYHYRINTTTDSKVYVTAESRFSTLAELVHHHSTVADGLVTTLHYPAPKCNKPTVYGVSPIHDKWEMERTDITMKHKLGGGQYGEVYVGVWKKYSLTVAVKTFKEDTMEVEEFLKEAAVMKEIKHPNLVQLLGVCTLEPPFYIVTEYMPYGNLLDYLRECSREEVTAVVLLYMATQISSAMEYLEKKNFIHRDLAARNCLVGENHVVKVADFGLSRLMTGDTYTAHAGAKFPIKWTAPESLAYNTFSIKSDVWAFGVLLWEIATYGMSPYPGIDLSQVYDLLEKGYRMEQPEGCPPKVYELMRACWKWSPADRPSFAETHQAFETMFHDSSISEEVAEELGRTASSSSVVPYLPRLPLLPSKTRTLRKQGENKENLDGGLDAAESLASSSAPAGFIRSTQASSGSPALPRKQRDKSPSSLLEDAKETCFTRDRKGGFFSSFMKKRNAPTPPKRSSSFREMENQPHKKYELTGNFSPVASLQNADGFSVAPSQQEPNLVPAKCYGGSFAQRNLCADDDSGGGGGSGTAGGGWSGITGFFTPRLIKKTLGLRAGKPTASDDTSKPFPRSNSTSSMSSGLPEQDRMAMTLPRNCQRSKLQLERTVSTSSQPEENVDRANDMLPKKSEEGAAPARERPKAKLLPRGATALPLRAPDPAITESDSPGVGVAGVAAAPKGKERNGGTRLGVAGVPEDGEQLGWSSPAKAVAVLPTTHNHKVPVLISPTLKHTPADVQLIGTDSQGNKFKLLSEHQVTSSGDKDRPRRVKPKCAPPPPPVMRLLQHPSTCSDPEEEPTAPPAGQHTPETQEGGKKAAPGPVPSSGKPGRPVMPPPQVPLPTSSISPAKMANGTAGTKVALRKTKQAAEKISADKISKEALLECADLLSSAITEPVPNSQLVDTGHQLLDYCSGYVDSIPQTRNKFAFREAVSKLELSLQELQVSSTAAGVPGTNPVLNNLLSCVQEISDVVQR
Chain of Tyrosine-protein kinase ABL1 (Mus musculus) (P00520 whole entry): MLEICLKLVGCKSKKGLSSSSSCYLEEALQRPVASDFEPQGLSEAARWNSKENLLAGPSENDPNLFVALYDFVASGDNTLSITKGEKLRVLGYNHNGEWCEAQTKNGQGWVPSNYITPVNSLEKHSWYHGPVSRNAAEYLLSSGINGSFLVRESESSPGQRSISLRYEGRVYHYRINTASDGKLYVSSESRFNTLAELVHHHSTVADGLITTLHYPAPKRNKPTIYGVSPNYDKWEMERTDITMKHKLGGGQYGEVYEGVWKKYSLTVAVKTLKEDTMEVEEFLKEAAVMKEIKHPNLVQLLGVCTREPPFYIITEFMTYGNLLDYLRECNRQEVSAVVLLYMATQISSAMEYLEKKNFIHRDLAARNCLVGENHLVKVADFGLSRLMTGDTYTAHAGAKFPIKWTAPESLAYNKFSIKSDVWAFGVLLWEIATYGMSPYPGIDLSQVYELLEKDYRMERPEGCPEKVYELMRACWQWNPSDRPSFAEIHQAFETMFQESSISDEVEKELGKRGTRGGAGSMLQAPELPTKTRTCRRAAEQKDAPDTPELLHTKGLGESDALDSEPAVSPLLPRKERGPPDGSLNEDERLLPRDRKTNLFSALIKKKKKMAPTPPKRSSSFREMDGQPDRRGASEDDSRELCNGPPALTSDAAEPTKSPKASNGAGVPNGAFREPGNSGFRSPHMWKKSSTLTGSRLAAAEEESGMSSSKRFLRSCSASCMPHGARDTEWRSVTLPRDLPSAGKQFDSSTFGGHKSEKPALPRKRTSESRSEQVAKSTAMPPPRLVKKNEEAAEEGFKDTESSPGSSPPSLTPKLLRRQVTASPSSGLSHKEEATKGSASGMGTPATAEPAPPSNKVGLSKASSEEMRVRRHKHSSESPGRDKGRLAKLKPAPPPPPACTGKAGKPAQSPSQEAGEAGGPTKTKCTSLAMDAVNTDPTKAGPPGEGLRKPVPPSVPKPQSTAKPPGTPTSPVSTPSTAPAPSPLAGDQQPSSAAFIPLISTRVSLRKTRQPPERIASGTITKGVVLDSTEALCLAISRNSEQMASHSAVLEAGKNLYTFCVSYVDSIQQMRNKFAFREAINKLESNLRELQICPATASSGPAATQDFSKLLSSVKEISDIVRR
Chain of Serine/threonine-protein kinase Chk1 (Homo sapiens) (O14757 whole entry): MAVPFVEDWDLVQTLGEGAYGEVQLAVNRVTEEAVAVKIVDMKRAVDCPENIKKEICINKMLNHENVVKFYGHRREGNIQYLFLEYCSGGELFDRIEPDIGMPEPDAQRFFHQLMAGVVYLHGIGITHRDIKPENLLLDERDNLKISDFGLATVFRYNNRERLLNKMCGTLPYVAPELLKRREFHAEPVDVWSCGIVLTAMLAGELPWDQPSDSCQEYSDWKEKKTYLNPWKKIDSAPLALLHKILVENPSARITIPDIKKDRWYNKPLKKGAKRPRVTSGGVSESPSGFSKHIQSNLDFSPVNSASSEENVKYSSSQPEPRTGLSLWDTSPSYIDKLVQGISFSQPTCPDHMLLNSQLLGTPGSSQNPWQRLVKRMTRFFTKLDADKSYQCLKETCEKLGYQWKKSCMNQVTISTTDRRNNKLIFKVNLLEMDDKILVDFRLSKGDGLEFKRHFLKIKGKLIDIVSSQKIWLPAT
Chain of Proto-oncogene tyrosine-protein kinase Src (Homo sapiens) (P12931 2-536 limits assumed): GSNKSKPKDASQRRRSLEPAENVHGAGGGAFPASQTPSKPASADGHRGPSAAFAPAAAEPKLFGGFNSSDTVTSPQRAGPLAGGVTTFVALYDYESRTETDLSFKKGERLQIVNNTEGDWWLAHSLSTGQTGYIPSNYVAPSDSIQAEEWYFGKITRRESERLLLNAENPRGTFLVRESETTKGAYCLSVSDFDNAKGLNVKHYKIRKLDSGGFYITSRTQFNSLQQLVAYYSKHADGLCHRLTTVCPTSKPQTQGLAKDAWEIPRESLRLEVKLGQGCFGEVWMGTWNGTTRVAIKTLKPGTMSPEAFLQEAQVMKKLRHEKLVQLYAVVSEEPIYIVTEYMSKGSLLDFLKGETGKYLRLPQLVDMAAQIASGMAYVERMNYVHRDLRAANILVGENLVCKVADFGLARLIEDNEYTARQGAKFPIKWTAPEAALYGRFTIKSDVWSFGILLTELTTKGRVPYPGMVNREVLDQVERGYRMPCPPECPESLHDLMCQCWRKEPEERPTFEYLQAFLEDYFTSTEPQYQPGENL
Chain of Inhibitor of nuclear factor kappa-B kinase subunit beta (Homo sapiens) (O14920 whole entry): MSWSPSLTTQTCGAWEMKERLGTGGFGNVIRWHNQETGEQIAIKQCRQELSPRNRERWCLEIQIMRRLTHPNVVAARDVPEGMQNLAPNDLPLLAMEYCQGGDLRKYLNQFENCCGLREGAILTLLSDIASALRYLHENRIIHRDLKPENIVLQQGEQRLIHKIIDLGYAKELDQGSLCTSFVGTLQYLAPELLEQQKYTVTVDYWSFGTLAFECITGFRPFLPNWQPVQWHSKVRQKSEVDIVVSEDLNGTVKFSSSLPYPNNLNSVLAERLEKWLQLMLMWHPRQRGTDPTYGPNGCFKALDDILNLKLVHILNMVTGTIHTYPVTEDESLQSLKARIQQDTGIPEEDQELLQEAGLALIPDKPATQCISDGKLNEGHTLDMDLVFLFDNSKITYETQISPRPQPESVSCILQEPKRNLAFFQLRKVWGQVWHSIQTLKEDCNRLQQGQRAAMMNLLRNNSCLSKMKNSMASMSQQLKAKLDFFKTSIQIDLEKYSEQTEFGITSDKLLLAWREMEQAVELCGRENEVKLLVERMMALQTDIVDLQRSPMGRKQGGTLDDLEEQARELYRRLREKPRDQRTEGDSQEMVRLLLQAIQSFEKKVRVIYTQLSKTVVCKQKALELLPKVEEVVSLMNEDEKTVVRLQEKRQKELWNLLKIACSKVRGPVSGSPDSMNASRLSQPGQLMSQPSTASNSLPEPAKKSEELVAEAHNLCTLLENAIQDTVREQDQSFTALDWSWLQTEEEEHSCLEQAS
Chain of Mitogen-activated protein kinase 9, JNK2 (Homo sapiens) (P45984 whole entry, looked up): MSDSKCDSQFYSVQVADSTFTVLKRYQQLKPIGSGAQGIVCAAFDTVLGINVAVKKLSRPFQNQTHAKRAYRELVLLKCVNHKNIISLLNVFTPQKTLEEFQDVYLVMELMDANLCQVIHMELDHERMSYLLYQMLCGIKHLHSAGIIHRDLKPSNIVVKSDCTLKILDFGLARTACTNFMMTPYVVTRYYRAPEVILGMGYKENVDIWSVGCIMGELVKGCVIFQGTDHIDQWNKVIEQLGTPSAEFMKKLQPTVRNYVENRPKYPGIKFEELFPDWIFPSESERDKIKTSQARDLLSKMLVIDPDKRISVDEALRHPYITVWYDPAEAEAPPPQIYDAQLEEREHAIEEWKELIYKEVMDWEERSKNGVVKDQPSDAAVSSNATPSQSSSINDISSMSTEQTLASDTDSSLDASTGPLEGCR
Chain of Dual specificity mitogen-activated protein kinase kinase 6 (Homo sapiens) (P52564 whole entry): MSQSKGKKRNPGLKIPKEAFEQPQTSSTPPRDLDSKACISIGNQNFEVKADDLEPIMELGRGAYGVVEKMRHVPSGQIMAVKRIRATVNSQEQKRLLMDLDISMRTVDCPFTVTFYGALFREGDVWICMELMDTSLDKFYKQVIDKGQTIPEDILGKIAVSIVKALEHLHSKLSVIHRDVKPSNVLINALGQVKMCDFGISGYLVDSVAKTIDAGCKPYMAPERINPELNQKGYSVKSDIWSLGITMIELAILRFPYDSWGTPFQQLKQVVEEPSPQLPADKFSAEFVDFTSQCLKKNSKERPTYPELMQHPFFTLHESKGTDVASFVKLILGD

Activity [1]: 16%
Activity [2]: 112%
Activity [3]: 76%
Activity [4]: 106%
Activity [5]: 46%
Activity [6]: 95%
Activity [7]: 6%
Activity [8]: 91%
Activity [9]: 106%
Activity [10]: 91%
Activity [11]: 97%
Activity [12]: 99%
Activity [13]: 93%
Activity (Rattus norvegicus): 90%
Activity [14]: 101%
Activity [15]: 106%
Activity [16]: 99%
Activity [18]: 100%
Activity [19]: 67%
Activity [20]: 86%
Activity [21]: 80%
Activity [22]: 130%
Activity [23]: 96%
Activity [24]: 77%
Activity [26]: 95%
SMILES: O=C(NCc1ccc(S(=O)(=O)N2CCC(n3nnc4ccccc43)CC2)s1)c1ccc(Cl)cc1
Rescued neurons (SCG [17]): 25.2%
Rescued neurons (SCG [25]): 22.9%
